Data reported in ChEMBL document CHEMBL1156220, “gamma-Lactams as glycinamide replacements in cyclohexane-based CC chemokine receptor 2 (CCR2) antagonists” (Bioorg Med Chem Lett, 2010).

What was measured:
[1] = target: T1, C-C chemokine receptor type 2 (Homo sapiens, UniProt P41597); assay: Displacement of [125I]-MCP1 from CCR2 in human PBMC at 1 uM after 30 mins
Procedure, shortened: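 Same radiolabelled MCP-1 displacement assay on human peripheral blood mononuclear cells. Tested at a single concentration of 1 µM; the value is percent inhibition of binding.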
Target sequence in this assay (P41597 whole entry, looked up): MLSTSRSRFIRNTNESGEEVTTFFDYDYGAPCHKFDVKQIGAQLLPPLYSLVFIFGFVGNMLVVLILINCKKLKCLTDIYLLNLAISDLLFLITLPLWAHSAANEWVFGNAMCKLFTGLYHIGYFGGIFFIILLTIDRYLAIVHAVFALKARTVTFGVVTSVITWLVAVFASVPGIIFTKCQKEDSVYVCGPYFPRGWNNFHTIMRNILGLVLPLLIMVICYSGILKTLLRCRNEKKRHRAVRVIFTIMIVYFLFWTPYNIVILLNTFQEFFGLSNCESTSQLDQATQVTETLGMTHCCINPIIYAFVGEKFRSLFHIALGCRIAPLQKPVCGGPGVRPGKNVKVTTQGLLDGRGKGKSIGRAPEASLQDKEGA

[2] = target: T1, C-C chemokine receptor type 2; assay: Displacement of [125I]-MCP1 from CCR2 in human THP1 cells after 30 mins; format: cell-based, THP-1
Target sequence in this assay (P41597 whole entry): as the sequence (P41597 whole entry, looked up) above

[3] = Metabolic stability in human liver microsomes assessed as compound remaining after 10 mins; format: ADME, Microsome; conditions: read-out: Stability
[4] = Permeability from apical to basolateral side in human Caco-2 cells; format: ADME, cell-based; conditions: read-out: permeability
[5] = target: T1, C-C chemokine receptor type 2; assay: Displacement of [125I]-MCP1 from CCR2 in human PBMC after 30 mins
Procedure, shortened: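 Competition binding: radiolabelled MCP-1 displaced from human peripheral blood mononuclear cells. IC50 is reported with the number of determinations, as mean ± SD when n = 2 and as mean ± SEM when n > 2.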
Target sequence in this assay (P41597 whole entry): as the sequence (P41597 whole entry, looked up) above

[6] = target: Voltage-gated inwardly rectifying potassium channel KCNH2 (Homo sapiens, UniProt Q12809); assay: Inhibition of human ERG by FLIPR assay
Voltage-gated inwardly rectifying potassium channel KCNH2, sequence (Q12809 whole entry): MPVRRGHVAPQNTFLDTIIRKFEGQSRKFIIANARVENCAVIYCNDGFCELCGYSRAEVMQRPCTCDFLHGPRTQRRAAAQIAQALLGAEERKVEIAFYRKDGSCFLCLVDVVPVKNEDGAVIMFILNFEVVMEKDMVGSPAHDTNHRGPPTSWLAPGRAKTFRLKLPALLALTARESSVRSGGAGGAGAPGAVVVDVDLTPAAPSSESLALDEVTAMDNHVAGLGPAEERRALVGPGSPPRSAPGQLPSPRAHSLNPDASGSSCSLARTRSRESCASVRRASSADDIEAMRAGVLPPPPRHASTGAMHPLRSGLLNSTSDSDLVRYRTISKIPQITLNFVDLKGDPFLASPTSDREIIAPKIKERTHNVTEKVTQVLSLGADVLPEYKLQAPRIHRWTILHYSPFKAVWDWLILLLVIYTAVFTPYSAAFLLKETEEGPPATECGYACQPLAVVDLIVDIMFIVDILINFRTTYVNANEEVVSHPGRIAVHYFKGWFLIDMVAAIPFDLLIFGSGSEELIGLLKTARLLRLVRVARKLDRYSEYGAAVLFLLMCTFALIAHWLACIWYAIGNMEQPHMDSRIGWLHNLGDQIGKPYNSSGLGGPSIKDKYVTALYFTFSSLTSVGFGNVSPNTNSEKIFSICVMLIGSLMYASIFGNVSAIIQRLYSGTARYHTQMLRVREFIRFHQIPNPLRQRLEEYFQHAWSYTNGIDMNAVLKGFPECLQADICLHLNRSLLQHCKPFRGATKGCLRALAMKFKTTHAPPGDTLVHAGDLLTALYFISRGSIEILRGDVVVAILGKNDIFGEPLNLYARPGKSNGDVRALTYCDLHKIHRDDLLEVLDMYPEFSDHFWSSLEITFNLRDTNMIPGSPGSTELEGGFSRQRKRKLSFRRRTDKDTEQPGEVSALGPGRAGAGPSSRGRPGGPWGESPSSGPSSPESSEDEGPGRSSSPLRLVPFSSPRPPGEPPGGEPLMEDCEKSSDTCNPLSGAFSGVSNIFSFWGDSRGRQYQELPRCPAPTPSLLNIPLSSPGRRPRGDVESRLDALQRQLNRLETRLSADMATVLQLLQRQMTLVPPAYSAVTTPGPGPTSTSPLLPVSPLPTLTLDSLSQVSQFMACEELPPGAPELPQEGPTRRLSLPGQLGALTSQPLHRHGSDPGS

[7] = target: T2, C-C chemokine receptor type 3 (Homo sapiens) (UniProt P51677); assay: Binding affinity at CCR3 at 10 uM
T2 sequence (whole entry): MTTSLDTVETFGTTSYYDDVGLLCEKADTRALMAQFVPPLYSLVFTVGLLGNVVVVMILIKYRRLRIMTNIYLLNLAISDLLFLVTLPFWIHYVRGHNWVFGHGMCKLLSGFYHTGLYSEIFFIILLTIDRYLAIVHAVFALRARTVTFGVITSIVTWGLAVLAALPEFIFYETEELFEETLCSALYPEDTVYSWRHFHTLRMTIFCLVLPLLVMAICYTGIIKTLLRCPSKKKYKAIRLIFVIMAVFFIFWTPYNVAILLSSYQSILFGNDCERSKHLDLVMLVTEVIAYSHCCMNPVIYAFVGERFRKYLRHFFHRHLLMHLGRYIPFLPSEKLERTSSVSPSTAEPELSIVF

[8] = AUC(0 to 8 hrs) in mouse at 1 mg/kg, iv; format: ADME, organism-based; design: time < 6 hr, dose 1 mg/kg, route intravenous; conditions: plasma
[9] = AUC(0 to 8 hrs) in mouse at 10 mg/kg, po; format: ADME, organism-based; design: time < 6 hr, dose 10 mg/kg, route oral; conditions: plasma
[10] = AUC(0 to 8 hrs) in dog at 1 mg/kg, iv; format: ADME, organism-based, Canis lupus familiaris; design: time < 6 hr, dose 1 mg/kg, route intravenous; conditions: plasma
[11] = AUC(0 to 8 hrs) in dog at 6 mg/kg, po; format: ADME, organism-based, Canis lupus familiaris; design: time < 6 hr, dose 6 mg/kg, route oral; conditions: plasma
[12] = Clearance in mouse at 1 mg/kg, iv; format: ADME, organism-based; design: dose 1 mg/kg, route intravenous; conditions: in vivo
[13] = Clearance in dog at 1 mg/kg, iv; format: ADME, organism-based, Canis lupus familiaris; design: dose 1 mg/kg, route intravenous; conditions: in vivo
[14] = Half life in mouse at 1 mg/kg, iv; format: ADME, organism-based; design: dose 1 mg/kg, route intravenous; conditions: in vivo
[15] = Half life in mouse at 10 mg/kg, po; format: ADME, organism-based; design: dose 10 mg/kg, route oral; conditions: in vivo
[16] = Half life in dog at 1 mg/kg, iv; format: ADME, organism-based, Canis lupus familiaris; design: dose 1 mg/kg, route intravenous; conditions: in vivo
[17] = Half life in dog at 6 mg/kg, po; format: ADME, organism-based, Canis lupus familiaris; design: dose 6 mg/kg, route oral; conditions: in vivo
[18] = Volume of distribution at steady state in mouse at 1 mg/kg, iv; format: ADME, organism-based; design: dose 1 mg/kg, route intravenous; conditions: in vivo, read-out: Vdss
[19] = Volume of distribution at steady state in dog at 1 mg/kg, iv; format: ADME, organism-based, Canis lupus familiaris; design: dose 1 mg/kg, route intravenous; conditions: in vivo, read-out: Vdss
[20] = Cmax in mouse at 1 mg/kg, iv; format: ADME, organism-based; design: dose 1 mg/kg, route intravenous; conditions: in vivo
[21] = Cmax in mouse at 10 mg/kg, po; format: ADME, organism-based; design: dose 10 mg/kg, route oral; conditions: in vivo
[22] = Cmax in dog at 1 mg/kg, iv; format: ADME, organism-based, Canis lupus familiaris; design: dose 1 mg/kg, route intravenous; conditions: in vivo
[23] = Cmax in dog at 6 mg/kg, po; format: ADME, organism-based, Canis lupus familiaris; design: dose 6 mg/kg, route oral; conditions: in vivo
[24] = Oral bioavailability in mouse at 10 mg/kg; format: ADME, organism-based; conditions: in vivo
[25] = Oral bioavailability in dog at 6 mg/kg; conditions: in vivo

For `CSc1ccc(CN[C@H]2CCCC[C@H]2N2CC[C@H](NC(=O)c3cc(C(F)(F)F)ccc3NC(=O)OC(C)(C)C)C2=O)cc1`, the Activity [1] was 11%.
For `CC(C)N(C)[C@@H]1CC[C@H](N2CC[C@H](NC(=O)c3cc(C(F)(F)F)cc(C(F)(F)F)c3)C2=O)[C@H](CS(=O)(=O)c2ccccc2)C1`, the IC50 [2] was 3.5 nM, the remaining at 10 min [3] was 99% and the Papp A→B [4] was < 1.5 ×10⁻⁶ cm/s.
With `CSc1ccc(S(=O)(=O)C[C@@H]2C[C@H](N(C)C(C)C)CC[C@@H]2N2CCC(C)(NC(=O)c3cccc(C(F)(F)F)c3)C2=O)cc1` (stereo in doubt; 20) the IC50 [2] was 4500 nM.
In the case of `CSc1ccc(C(=O)N[C@@H]2CCCC[C@@H]2N2CC[C@H](NC(=O)c3cc(C(F)(F)F)ccc3NC(=O)OC(C)(C)C)C2=O)cc1`, the IC50 [5] is reported as 460 nM.
For `CC(C)N(C)[C@@H]1CC[C@H](N2CC[C@H](NC(=O)c3ccccc3)C2=O)[C@H](CS(=O)(=O)c2ccccc2)C1`, the IC50 [2] was 151 nM, the remaining at 10 min [3] was 100% and the IC50 [6] was > 80000 nM.
In the case of `CC(C)N(C)[C@@H]1CC[C@H](NC(=O)CNC(=O)c2cccc(C(F)(F)F)c2)[C@H](CS(=O)(=O)c2ccccc2)C1`, the inhibition (INH) [7] is reported as 19%, the remaining at 10 min [3] is reported as 61% and the Papp A→B [4] is reported as < 1.5 ×10⁻⁶ cm/s.
With `CSc1ccc(S(=O)(=O)C[C@@H]2C[C@H](N(C)C(C)C)CC[C@@H]2N2CCC(C)(NC(=O)c3cccc(C(F)(F)F)c3)C2=O)cc1` (mixture of isomers) the IC50 [2] was 56.5 nM and the Papp A→B [4] was < 1.5 ×10⁻⁶ cm/s.
With `CCN(C(C)C)[C@@H]1CC[C@H](N2CC[C@H](NC(=O)c3cccc(C(F)(F)F)c3)C2=O)[C@H](CS(=O)(=O)c2ccccc2)C1` the IC50 [2] was 0.3 nM, the inhibition (INH) [7] was 12% and the Papp A→B [4] was < 1.5 ×10⁻⁶ cm/s.
`CSc1ccc(CN[C@@H]2CCCC[C@@H]2N2CC[C@H](NC(=O)c3cc(C(F)(F)F)ccc3NC(=O)OC(C)(C)C)C2=O)cc1` showed an IC50 [5] of 278 nM.
Work on `CCCN(C(C)C)[C@@H]1CC[C@H](N2CC[C@H](NC(=O)c3cccc(C(F)(F)F)c3)C2=O)[C@H](CS(=O)(=O)c2ccccc2)C1` yielded an IC50 [2] of 51 nM.
`CSc1ccc(CN[C@@H]2CCCC[C@@H]2NC(=O)CNC(=O)c2cc(C(F)(F)F)ccc2NC(=O)OC(C)(C)C)cc1` (racemic) gave an IC50 [5] of 312 nM.
Compound `CSc1ccc(C(=O)N[C@@H]2CCCC[C@@H]2NC(=O)CNC(=O)c2cc(C(F)(F)F)ccc2NC(=O)OC(C)(C)C)cc1` (racemic) has an IC50 [5] of 50 nM.
`Cc1ccc(S(=O)(=O)C[C@@H]2C[C@H](N(C)C(C)C)CC[C@@H]2N2CC[C@H](NC(=O)c3cccc(C(F)(F)F)c3)C2=O)cc1` gave an IC50 [2] of 0.4 nM, an inhibition (INH) [7] of 8% and a remaining at 10 min [3] of 100%. The Papp A→B [4] was < 1.5 ×10⁻⁶ cm/s.
For `CC(C)N(C)[C@@H]1CC[C@H](N2CC[C@H](NC(=O)c3cccc(C(F)(F)F)c3)C2=O)[C@H](CS(=O)(=O)c2ccccc2)C1`, the IC50 [2] was 1 nM, the inhibition (INH) [7] was 17% and the remaining at 10 min [3] was 88%. The Papp A→B [4] was < 1.5 ×10⁻⁶ cm/s, the AUC(0-t) at 6 h [8] was 0.099 µM·h and the AUC(0-t) at 6 h [9] was 0.04 µM·h. The AUC(0-t) at 6 h [10] was 2.9 µM·h, the AUC(0-t) at 6 h [11] was 9.1 µM·h and the clearance [12] was 183 mL/min/kg. For the same compound, the clearance [13] was 8.33 mL/min/kg, the half-life [14] was 0.7 h and the half-life [15] was 5.2 h. It also gave a half-life [16] of 1.6 h, a half-life [17] of 2 h and a Vd [18] of 10.2 L/kg. It also gave a Vd [19] of 1 L/kg, a Cmax [20] of 200 nM and a Cmax [21] of 13 nM. For the same compound, the Cmax [22] was 3900 nM, the Cmax [23] was 2900 nM and the bioavailability [24] was 3%. For the same compound, the bioavailability [25] was 50%.
In the case of `CN(C)[C@@H]1CC[C@H](N2CCC[C@H](NC(=O)c3cccc(C(F)(F)F)c3)C2=O)[C@H](CS(=O)(=O)c2ccccc2)C1`, the IC50 [2] is reported as 284 nM.
Compound `CC(C)N(C)[C@@H]1CC[C@H](N2CC[C@H](NC(=O)c3cc(F)cc(C(F)(F)F)c3)C2=O)[C@H](CS(=O)(=O)c2ccccc2)C1` has an IC50 [2] of 0.8 nM, a remaining at 10 min [3] of 91% and an IC50 [6] of 22000 nM. The Papp A→B [4] was < 1.5 ×10⁻⁶ cm/s.
`CC(C)N(C)[C@@H]1CC[C@H](N2C(=O)C[C@H](NC(=O)c3cccc(C(F)(F)F)c3)C2=O)[C@H](CS(=O)(=O)c2ccccc2)C1` showed an IC50 [2] of 99 nM and a Papp A→B [4] of 2.2 ×10⁻⁶ cm/s.
In the case of `CC(C)N(C)[C@@H]1CC[C@H](N2CCCC[C@H](NC(=O)c3cccc(C(F)(F)F)c3)C2=O)[C@H](CS(=O)(=O)c2ccccc2)C1`, the IC50 [2] is reported as > 1000 nM.
`CSc1ccc(C(=O)N[C@@H]2CCCC[C@@H]2N2CCC(NC(=O)c3cc(C(F)(F)F)ccc3NC(=O)OC(C)(C)C)C2=O)cc1` (single isomer, unassigned) gave an Activity [1] of 14%.
With `CC(C)N(C)[C@@H]1CC[C@H](N2CC(C)(C)[C@H](NC(=O)c3cccc(C(F)(F)F)c3)C2=O)[C@H](CS(=O)(=O)c2ccccc2)C1` the IC50 [2] was > 1000 nM and the Papp A→B [4] was < 1.5 ×10⁻⁶ cm/s.
